{"source": "paper PMC9305210", "about": "(British Journal of Clinical Pharmacology, 2022)", "key": {"Safety and tolerability": {"test": "Safety and tolerability", "type": "in vivo, human", "method_in_brief": "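Randomized, double-blind, placebo-controlled; cohorts of 8 (6:2) healthy adults given oral solution daily for a planned 14 days after ≥8 h fast, confined on site days −3 to 15 plus 1 follow-up day. Monitoring covered AEs, physical examination, BMI, vital signs, ECG and clinical laboratory tests. Subjects with ≥1 treatment-emergent AE counted across all subjects receiving at least one dose.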"}, "Urine pharmacokinetics": {"test": "Urine pharmacokinetics", "type": "in vivo, human", "settings": "for Ae t, mean (CV%) / f e, mean (CV%): urine"}, "CH24H": {"system": "CH24H", "settings": "CH24H‐knockout mice vs wild‐type controls; cited from earlier work"}, "[1]": {"type": "in vivo, human", "settings": "for half-life / AUC: human; for half-life / AUC / CL/F, mean (CV%): plasma; for half-life: oral; for AUC: po, AUCτ, mean (CV%), AUCτ = AUC24"}, "24HC levels in the brain": {"system": "24HC levels in the brain", "settings": "single oral administration in mice; cited from earlier work"}, "[2]": {"system": "plasma 24S‐hydroxycholesterol (24HC)", "test": "Pharmacodynamics: time‐matched percentage change from baseline in plasma 24HC", "type": "in vivo, human", "method_in_brief": "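Healthy adults (18-55 y, BMI 18-30 kg/m2), 6 active:2 placebo, double-blind; oral solution QD or BID after ≥8 h fast. 24HC by LC-MS/MS, validated 2.00-100 ng/mL. Time-matched % change from baseline; AUEC24/E24 for QD, AUEC12/E12 for BID.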"}, "[3]": {"settings": "soticlestat 100 mg QD oral solution, day 1"}, "[4]": {"settings": "soticlestat 100 mg QD oral solution, day 14"}, "[5]": {"settings": "soticlestat 300 mg QD oral solution, day 1"}, "[6]": {"settings": "soticlestat 300 mg QD oral solution, day 14"}, "[7]": {"settings": "soticlestat 400 mg QD oral solution, day 1"}, "[8]": {"settings": "soticlestat 400 mg QD oral solution, day 14"}, "[9]": {"settings": "soticlestat 600 mg QD oral solution, day 1"}, "[10]": {"settings": "day 14, 400 mg dose (range 100‐400 mg QD)"}}, "note": "Read-outs that look alike come from different tables or passages of the source. Marks after values point to notes of the source that are not given here."}
{"smiles": "O=C(c1cccnc1-c1ccncc1)N1CCC(O)(Cc2ccccc2)CC1", "note": "[Soticlestat, soticlestat]", "values": [{"measurement": "TEAE leading to discontinuation", "setting": "Safety and tolerability; one subject, 600 mg QD (cohort 4), study day 10", "result": "severe event of acute psychosis"}, {"measurement": "total number of TEAEs reported", "setting": "Safety and tolerability; subjects administered soticlestat, all doses", "result": 45}, {"measurement": "renal excretion / renal elimination", "setting": "Urine pharmacokinetics; all doses", "result": "negligible"}, {"measurement": "Ae t, mean (CV%)", "setting": "Urine pharmacokinetics; Ae τ = Ae 12, soticlestat 300 mg BID oral solution, day 1", "result": "0.490 (75.9) mg"}, {"measurement": "Ae t, mean (CV%)", "setting": "Urine pharmacokinetics; Ae τ = Ae 24, soticlestat 100 mg QD oral solution, day 1", "result": "0.0900 (25.6) mg"}, {"measurement": "Ae t, mean (CV%)", "setting": "Urine pharmacokinetics; Ae τ = Ae 24, soticlestat 100 mg QD oral solution, day 14", "result": "0.0800 (30.0) mg"}, {"measurement": "Ae t, mean (CV%)", "setting": "Urine pharmacokinetics; Ae τ = Ae 24, soticlestat 300 mg QD oral solution, day 1", "result": "0.660 (84.3) mg"}, {"measurement": "Ae t, mean (CV%)", "setting": "Urine pharmacokinetics; Ae τ = Ae 24, soticlestat 300 mg QD oral solution, day 14", "result": "0.56 (83.4) mg"}, {"measurement": "Ae t, mean (CV%)", "setting": "Urine pharmacokinetics; Ae τ = Ae 24, soticlestat 400 mg QD oral solution, day 1", "result": "0.920 (47.7) mg"}, {"measurement": "Ae t, mean (CV%)", "setting": "Urine pharmacokinetics; Ae τ = Ae 24, soticlestat 400 mg QD oral solution, day 14", "result": "1.01 (31.9) mg"}, {"measurement": "Ae t, mean (CV%)", "setting": "Urine pharmacokinetics; Ae τ = Ae 24, soticlestat 600 mg QD oral solution, day 1", "result": "1.440 (74.4) mg"}, {"measurement": "f e, mean (CV%)", "setting": "Urine pharmacokinetics; [3]", "result": "0.0900 (25.6) %"}, {"measurement": "f e, mean (CV%)", "setting": "Urine pharmacokinetics; [4]", "result": "0.0800 (30.0) %"}, {"measurement": "f e, mean (CV%)", "setting": "Urine pharmacokinetics; soticlestat 300 mg BID oral solution, day 1", "result": "0.160 (75.9) %"}, {"measurement": "f e, mean (CV%)", "setting": "Urine pharmacokinetics; [5]", "result": "0.220 (84.3) %"}, {"measurement": "f e, mean (CV%)", "setting": "Urine pharmacokinetics; [6]", "result": "0.190 (83.4) %"}, {"measurement": "f e, mean (CV%)", "setting": "Urine pharmacokinetics; [7]", "result": "0.230 (47.7) %"}, {"measurement": "f e, mean (CV%)", "setting": "Urine pharmacokinetics; [8]", "result": "0.250 (31.9) %"}, {"measurement": "f e, mean (CV%)", "setting": "Urine pharmacokinetics; [9]", "result": "0.240 (74.4) %"}, {"measurement": "soticlestat distribution in the brain", "setting": "CH24H", "result": "substantially lower level of soticlestat distribution in the brain than wild‐type controls"}, {"measurement": "increase in AUCτ at steady state (accumulation ratio based on AUC)", "setting": "[1]; 300 mg QD for 14 days", "result": "~1.42", "unit": "fold"}, {"measurement": "increase in C max at steady state (day 14 vs day 1)", "setting": "[1]; 300 mg QD for 14 days", "result": "approximately 1.74 fold"}, {"measurement": "accumulation ratio based on AUC", "setting": "[1]; 400 mg QD", "result": 1.20}, {"measurement": "dose proportionality of steady‐state exposure", "setting": "[1]; 100‐400 mg QD, 14 days", "result": "slightly greater than dose‐proportional"}, {"measurement": "increase in single‐dose mean AUC∞ over 6‐fold dose range", "setting": "[1]; day 1, 100‐600 mg", "result": 9.35, "unit": "fold"}, {"measurement": "increase in single‐dose mean C max over 6‐fold dose range", "setting": "[1]; day 1, 100‐600 mg", "result": 6.55, "unit": "fold"}, {"measurement": "time‐dependent effect of PK on repeat dosing", "setting": "[1]; day 1 vs day 14", "result": "not apparent"}, {"measurement": "increase in mean AUCτ over 4‐fold dose range", "setting": "[1]; day 14, 100‐400 mg QD", "result": 6.12, "unit": "fold"}, {"measurement": "increase in mean C max over 4‐fold dose range", "setting": "[1]; day 14, 100‐400 mg QD", "result": 6.08, "unit": "fold"}, {"measurement": "half-life", "setting": "[1]; elimination half‐life, overall, as summarised in abstract", "result": "~240", "unit": "min"}, {"measurement": "half-life", "setting": "[1]; mean half‐life, at 300 mg QD and 400 mg QD", "result": "~240", "unit": "min"}, {"measurement": "half-life", "setting": "[1]; mean terminal elimination half‐life (t ½z), range across groups, day 1 and day 14, all doses", "result": "209 to 290", "unit": "min"}, {"measurement": "AUC", "setting": "[1]; 100 mg, soticlestat 100 mg QD oral solution, day 1", "result": 446, "unit": "ng·h/mL"}, {"measurement": "AUC", "setting": "[1]; 100 mg, soticlestat 100 mg QD oral solution, day 14", "result": 458, "unit": "ng·h/mL"}, {"measurement": "AUC", "setting": "[1]; 300 mg, soticlestat 300 mg QD oral solution, day 1", "result": 2030, "unit": "ng·h/mL"}, {"measurement": "AUC", "setting": "[1]; 300 mg, soticlestat 300 mg QD oral solution, day 14", "result": 2690, "unit": "ng·h/mL"}, {"measurement": "AUC", "setting": "[1]; 400 mg, soticlestat 400 mg QD oral solution, day 1", "result": 2500, "unit": "ng·h/mL"}, {"measurement": "AUC", "setting": "[1]; 400 mg, soticlestat 400 mg QD oral solution, day 14", "result": 2800, "unit": "ng·h/mL"}, {"measurement": "AUC", "setting": "[1]; 600 mg, soticlestat 600 mg QD oral solution, day 1", "result": 4180, "unit": "ng·h/mL"}, {"measurement": "exposure accumulation on day 14 compared with day 1", "setting": "[1]; once‐daily dosing of 100 or 400 mg for 14 days", "result": "did not appear to result in exposure accumulation"}, {"measurement": "CL/F, mean (CV%)", "setting": "[1]; [3]", "result": "248 (40.4) ^c L/h"}, {"measurement": "CL/F, mean (CV%)", "setting": "[1]; [4]", "result": "234 (29.6) L/h"}, {"measurement": "CL/F, mean (CV%)", "setting": "[1]; soticlestat 300 mg BID oral solution, day 1 after first dose", "result": "232 (47.3) ^e L/h"}, {"measurement": "CL/F, mean (CV%)", "setting": "[1]; [5]", "result": "185 (47.6) L/h"}, {"measurement": "CL/F, mean (CV%)", "setting": "[1]; [6]", "result": "130 (43.9) L/h"}, {"measurement": "CL/F, mean (CV%)", "setting": "[1]; [7]", "result": "187 (38.8) L/h"}, {"measurement": "CL/F, mean (CV%)", "setting": "[1]; [8]", "result": "166 (44.4) L/h"}, {"measurement": "CL/F, mean (CV%)", "setting": "[1]; [9]", "result": "194 (57.5) L/h"}, {"measurement": "dose proportionality of systemic exposure", "setting": "[1]; single doses of 100‐600 mg QD", "result": "slightly greater than dose‐proportional"}, {"measurement": "24HC levels in the brain", "setting": "24HC levels in the brain", "result": "dose‐dependent reduction in 24HC levels in the brain"}, {"measurement": "24HC AUECτ, mean (CV%), percentage change from baseline (day −1)", "setting": "[2]; AUECτ = AUEC12, 300 mg BID, day 1", "result": "−6.90 (−75.9) %"}, {"measurement": "24HC AUECτ, mean (CV%), percentage change from baseline (day −1)", "setting": "[2]; AUECτ = AUEC24, 100 mg QD, day 1", "result": "−8.15 (−45.4) %"}, {"measurement": "24HC AUECτ, mean (CV%), percentage change from baseline (day −1)", "setting": "[2]; AUECτ = AUEC24, 100 mg QD, day 14", "result": "−46.8 (−9.2) %"}, {"measurement": "24HC AUECτ, mean (CV%), percentage change from baseline (day −1)", "setting": "[2]; AUECτ = AUEC24, 300 mg QD, day 1", "result": "−12.7 (−36.5) %"}, {"measurement": "24HC AUECτ, mean (CV%), percentage change from baseline (day −1)", "setting": "[2]; AUECτ = AUEC24, 300 mg QD, day 14", "result": "−61.9 (−17.0) %"}, {"measurement": "24HC AUECτ, mean (CV%), percentage change from baseline (day −1)", "setting": "[2]; AUECτ = AUEC24, 400 mg QD, day 1", "result": "−11.7 (−34.5) %"}, {"measurement": "24HC AUECτ, mean (CV%), percentage change from baseline (day −1)", "setting": "[2]; AUECτ = AUEC24, 400 mg QD, day 14", "result": "−62.7 (−7.3) %"}, {"measurement": "24HC AUECτ, mean (CV%), percentage change from baseline (day −1)", "setting": "[2]; AUECτ = AUEC24, 600 mg QD, day 1", "result": "−14.0 (−27.9) %"}, {"measurement": "24HC E t, mean (CV%), percentage change from baseline (day −1)", "setting": "[2]; E t = E 12, 300 mg BID, day 1", "result": "−10.5 (−63.8) %"}, {"measurement": "24HC E t, mean (CV%), percentage change from baseline (day −1)", "setting": "[2]; E t = E 24, 100 mg QD, day 1", "result": "−20.9 (−49.0) %"}, {"measurement": "24HC E t, mean (CV%), percentage change from baseline (day −1)", "setting": "[2]; E t = E 24, 100 mg QD, day 14", "result": "−49.1 (−11.9) %"}, {"measurement": "24HC E t, mean (CV%), percentage change from baseline (day −1)", "setting": "[2]; E t = E 24, 300 mg QD, day 1", "result": "−22.4 (−19.5) %"}, {"measurement": "24HC E t, mean (CV%), percentage change from baseline (day −1)", "setting": "[2]; E t = E 24, 300 mg QD, day 14", "result": "−63.8 (−19.3) %"}, {"measurement": "24HC E t, mean (CV%), percentage change from baseline (day −1)", "setting": "[2]; E t = E 24, 400 mg QD, day 1", "result": "−28.4 (−28.1) %"}, {"measurement": "24HC E t, mean (CV%), percentage change from baseline (day −1)", "setting": "[2]; E t = E 24, 400 mg QD, day 14", "result": "−65.6 (−6.0) %"}, {"measurement": "24HC E t, mean (CV%), percentage change from baseline (day −1)", "setting": "[2]; E t = E 24, 600 mg QD, day 1", "result": "−30.6 (−41.0) %"}, {"measurement": "maximum decrease from baseline in 24HC AUEC24", "setting": "[2]; [10]", "result": 62.66, "unit": "%"}, {"measurement": "maximum decrease from baseline in 24HC E24", "setting": "[2]; [10]", "result": 65.59, "unit": "%"}]}
